Measurements from paper PMC9958447 (Heliyon, 2023).
Entries after “also recorded” stand apart in the source; their conditions may differ.

Columns and labels:
[1] = system: zebrafish larvae; details: cited from earlier work
[2] = system: PTZ-induced larvae of zebrafish; assay: Behavioural assessment in PTZ-induced epilepsy zebrafish larvae; format: in vivo, zebrafish (Danio rerio)
[3] = system: zc4h2 KO zebrafish larvae; assay: Heartbeat / cardiotoxicity in zc4h2 KO zebrafish larvae; format: in vivo, zebrafish (Danio rerio); details: for cardiotoxicity: zebrafish larvae, judged from heartbeat
[4] = system: wild-type (WT) zebrafish embryos; assay: Toxicity profiling of embryo zebrafish; format: in vivo, zebrafish (Danio rerio)
Summary of the method: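 Wild-type embryos were exposed from 5 hpf to the test compound at 0, 4.29, 8.58, 12.86, 17.15 and 21.44 μM, serially diluted from a 1 mM DMSO stock. Triplicates had 10 embryos each (n = 30). Mortality was scored daily, with LC50 at 72 hpf. Spontaneous coils were counted for 1 min at 24 hpf after 5 min habituation. Percent hatched was scored at 72 hpf. Data are mean ± SEM, analysed by one-way ANOVA with Tukey.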

[5] = cited from earlier work
[6] = 2.5 mM PTZ, 5 dpf larvae, 8.58 μM compound 8 or 100 μM VPA, 1 h
[7] = 2.5 mM PTZ, 5 dpf larvae, 8.58 μM compound 8 or 100 μM VPA, 1 h, vs PTZ group
[8] = 2.5 mM PTZ alone vs control, 5 dpf larvae

Structure (SMILES): CN1C(=O)CN=C(c2ccccc2)c2cc(Cl)ccc21 [diazepam]
- percentage of distance spent in the inner area [1]: significantly increased

Structure (SMILES): CCCC(CCC)C(=O)O [VPA, sodium valproate]
- distance spent in the inner area (thigmotaxis) [2, 6]: significantly increased
- total duration of freezing [2, 6]: without significant changes
- average velocity (average speed travelled) [2, 7]: significant decrease
- distance travelled (total and average) [2, 7]: significant decrease
- number of freezing count [2, 7]: significantly reduced
- total velocity (total speed travelled) [2, 7]: significant decrease

Structure (SMILES): C1CCc2nnnn2CC1 [PTZ, pentylenetetrazol]
- distance and speed of zebrafish [2, 8]: significantly increased
- total number of freezes [2, 8]: significantly increased

Structure (SMILES): O=C(/C=C/c1cc(F)cc(F)c1)c1ccc[nH]1 [Compound 8, (E)-3-(3,5-difluorophenyl)-1-(1H-pyrrol-2-yl)prop-2-en-1-one]
- heartbeat (heartbeats/min) ([3]; 5 dpf larvae, 2 h incubation, vs control groups): no significant difference
- cardiotoxicity [3]: no cardiotoxic effects
- cardiotoxicity ([3]; listed as compound 8): no cardiotoxic effect; also recorded: no potential cardiotoxicity
- mortality at the beginning of the observation period ([4]; 21.44 μM, 24 hpf): lethal
- spontaneous tail coiling (STC) ([4]; >12.86 μM, 24 hpf): no tail movement
- optimal safe concentration ([4]; chosen from all toxicological parameters): 8.58 µM
- cumulative mortality rate ([4]; exposure of 12.86 μM or more, 24–72 hpf): > 80%
- mortality compared to the control group ([4]; exposure up to 8.58 μM): no significant difference
- spontaneous tail coiling (STC) compared to control ([4]; from 8.58 μM, 24 hpf): significant decrease
- hatching rate ([4]; from 12.86 μM, 72 hpf): decreased significantly
- distance spent in the inner area (thigmotaxis) [2, 6]: significantly increased
- total duration of freezing [2, 6]: increased
- average velocity (average speed travelled) [2, 7]: significant decrease
- number of freezing count [2, 7]: significant reduction
- total velocity (total speed travelled) [2, 7]: significant decrease
- convulsive behaviour ([2]; PTZ-induced larvae): effective in reducing

Structure (SMILES): O=c1onc(-c2cccs2)n1Cc1ccc(F)cc1Cl [GM90432, 4-(2-chloro-4-fluorobenzyl)-3-(2-thienyl)-1,2,4-oxadiazol-5(4H)-one]
- blood-brain barrier passage [5]: effectively cross the blood-brain barrier
